The results in this text go back to ChEMBL document CHEMBL4270668, “Design, Synthesis, Molecular Dynamics Simulation, and Functional Evaluation of a Novel Series of 26RFa Peptide Analogues Containing a Mono- or Polyalkyl Guanidino Arginine Derivative” (J Med Chem, 2018).

pEC50, pIC50: −log10 of the molar value. Calls of active or inactive are those of the source. No cut-off for these calls is given here. Starred links: 1 amine or outer side, 2 acyl side, 3 side chain; linkers in the order of their positions; H or OH if unused. Non-standard residues stand in square brackets, D forms with d. Residues, ends and D or L forms follow the SMILES beside them. X1 = C/N=C(\NCCC[C@H](N[*:1])C(=O)[*:2])N(C)C; X18 = C/N=C(/NCC[C@H](N[*:1])C(=O)[*:2])N(C)C; X17 = CC(C)CNC(=N)NCC[C@H](N[*:1])C(=O)[*:2]; X19 = C/N=C(\NC)NCCCC[C@H](N[*:1])C(=O)[*:2]; X3 = CN(C)C(=N)NCCCC[C@H](N[*:1])C(=O)[*:2]; Arg(Me2a) = CN(C)C(=N)NCCC[C@H](N)C(=O)O; X15 = CCNC(=N)NCC[C@H](N[*:1])C(=O)[*:2]; Arg(Me) = CNC(=N)NCCC[C@H](N)C(=O)O; Agb = N=C(N)NCC[C@H](N)C(=O)O

In experiment [1] the target is T1, Pyroglutamylated RF-amide peptide receptor (Homo sapiens, UniProt Q96P65).
T1 sequence (Q96P65 whole entry): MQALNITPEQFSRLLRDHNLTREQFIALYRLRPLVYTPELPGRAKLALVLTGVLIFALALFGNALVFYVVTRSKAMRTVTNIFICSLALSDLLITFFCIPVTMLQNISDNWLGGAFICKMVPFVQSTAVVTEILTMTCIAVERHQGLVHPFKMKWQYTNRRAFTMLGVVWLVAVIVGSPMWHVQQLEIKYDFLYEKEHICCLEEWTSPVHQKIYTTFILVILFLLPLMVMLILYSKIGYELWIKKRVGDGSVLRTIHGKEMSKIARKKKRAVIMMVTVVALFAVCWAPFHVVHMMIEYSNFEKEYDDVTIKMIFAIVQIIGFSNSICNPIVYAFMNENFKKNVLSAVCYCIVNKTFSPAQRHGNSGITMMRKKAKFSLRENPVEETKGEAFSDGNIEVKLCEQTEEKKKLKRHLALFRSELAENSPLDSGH
The experiment in a line: Antagonist activity at human QRFPR expressed in CHO cells co-expressing Galpha16 assessed as inhibition of 26RFa-induced Ca2+ mobilization preincubated for 15 mins followed by agonist addition measured after 3 mins by Fluo-4 AM-based scanning fluorometery. It counts as functional, cell-based. The procedure, abridged: (§1)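 CHO-Gα16-hQRFPR cells loaded 1 h with 2 µM Fluo-4 AM, then incubated 15 min with graded compound. A 10^-7 M final 26RFa pulse was given during recording. Background subtracted, baseline normalized to 100%, peak fluorescence taken per concentration. IC50 from sigmoidal variable-slope fits, ≥3 experiments in triplicate. Maximal effect at 10^-4 M expressed as % inhibition of the 26RFa (10^-7 M) response.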
In general terms: A change in cytosolic calcium serves as a functional read-out for many receptors and channels.

Experiment [2] concerns the target T1, Pyroglutamylated RF-amide peptide receptor. In words: Agonist activity at human QRFPR expressed in CHO cells co-expressing Galpha16 assessed as increase Ca2+ mobilization after 3 mins by Fluo-4 AM-based scanning fluorometery. It counts as functional, cell-based. The essentials:
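CHO-Gα16 cells stably expressing human QRFPR, seeded at 40,000 cells/well 24 h ahead. Loaded 1 h with 2 µM Fluo-4 AM plus 0.01% pluronic acid, washed, then 30 min in HBSS with 2.5 mM probenecid and 5 mM HEPES. Compounds added at final 10^-11 to 10^-5 M; fluorescence recorded 3 min on a scanning fluorometer. EC50 from sigmoidal variable-slope fits, ≥3 experiments in triplicate.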

In experiment [3] the target is T2, Pyroglutamylated RF-amide peptide receptor (Homo sapiens) (UniProt Q96P65).
T2 sequence (whole entry): T1 sequence (Q96P65 whole entry)
The experiment in a line: Antagonist activity at human QRFPR expressed in CHO cells co-expressing Galpha16 assessed as inhibition of 26RFa-induced Ca2+ mobilization at 100 uM preincubated for 15 mins followed by agonist addition measured after 3 mins by Fluo-4 AM-based scanning fluorometery relative to 26RFa (20 to 26 residues). It counts as functional, cell-based. The essentials:
as §1

Experiment [4] concerns Mus musculus. In words: Induction of insulin-induced hypoglycemia in C57Bl/6J mouse at 148 ug/kg, ip measured up to 90 mins post insulin injection by insulin tolerance test. It counts as functional, organism-based. The procedure, abridged:
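Mice fasted 6 h with water available, then given i.p. human insulin 0.75 U/kg together with peptide 148 µg/kg (equimolar to 26RFa) or vehicle. Tail-vein plasma glucose read by glucometer at 0, 15, 30, 60 and 90 min. At least eight animals per group; two-way ANOVA with Tukey post-test.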

Experiment [5] relates to Mus musculus. The experiment in a line: Induction of insulin-induced hypoglycemia in C57Bl/6J mouse at 148 ug/kg, ip measured after 90 mins post insulin injection by insulin tolerance test. It counts as functional, organism-based. To be noted: 741 ug/kg, in the assay text read “741 ug/kg” for “148 ug/kg”.
Experiment [6] addresses T2, Pyroglutamylated RF-amide peptide receptor (Homo sapiens). In words: Antagonist activity at human QRFPR expressed in CHO cells co-expressing Galpha16 assessed as inhibition of 26RFa-induced Ca2+ mobilization at 10 uM preincubated for 30 mins followed by agonist addition measured after 3 mins by Fluo-4 AM-based scanning fluorometery. Type of experiment: functional, cell-based. The essentials: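 One-dose screen in CHO-Gα16 cells stably expressing human QRFPR, Fluo-4 AM loaded. Cells incubated 30 min with analogue at 10^-5 M, then challenged with 26RFa at 10^-7 M during fluorescence recording. Response normalized to 26RFa alone in HBSS.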

The subject of experiment [7] is Mus musculus. In words: Induction of insulin-induced hypoglycemia in C57Bl/6J mouse at 500 ug/kg, ip measured up to 90 mins post insulin injection by insulin tolerance test. Type of experiment: functional, organism-based. The procedure, abridged:
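Mice fasted 6 h, then given i.p. insulin 0.75 U/kg with 26RFa 500 µg/kg, or phosphate buffer as vehicle. Tail-vein plasma glucose measured by glucometer at 0, 15, 30, 60 and 90 min. n = 8 per group; two-way ANOVA with Tukey post-test.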

Consider `CN(C)C(=N)NCCC[C@H](NC(=O)[C@H](Cc1ccccc1)NC(=O)[C@H](CO)NC(=O)[C@H](Cc1ccccc1)NC(=O)CNC(=O)CN)C(=O)N[C@@H](Cc1ccccc1)C(N)=O` (H-GGFSF[Arg(Me2a)]F-NH2), for which the pIC50 (usually the IC50 on a negative log10 scale, so that one unit is a factor of ten) in experiment [1] was 5.22. In addition, the negative-log EC50 (pEC50) – broadly, the EC50 on a negative log10 scale, so that one unit is a factor of ten – in experiment [2] was less than 4.00. In addition, the Imax in experiment [3] turned out to be 80%.
On to `CNC(=N)NCCC[C@H](NC(=O)[C@H](Cc1ccccc1)NC(=O)[C@H](CO)NC(=O)[C@H](Cc1ccccc1)NC(=O)CNC(=O)CN)C(=O)N[C@@H](Cc1ccccc1)C(N)=O` (H-GGFSF[Arg(Me)]F-NH2), for which, in the experiment on Mus musculus [4], the result was inactive. Also, in the experiment with Mus musculus [5], the outcome was Active. In experiment [2], the pEC50 is 7.18.
Regarding `CC(C)CNC(=N)NCC[C@H](NC(=O)[C@H](Cc1ccccc1)NC(=O)[C@H](CO)NC(=O)[C@H](Cc1ccccc1)NC(=O)CNC(=O)CN)C(=O)N[C@@H](Cc1ccccc1)C(N)=O` (H-GGFSF[X17]F-NH2), the pIC50 in experiment [1] was less than 4.00. Moreover, in experiment [2], the pEC50 was less than 4.00.
Take `C/N=C(\NCCC[C@H](NC(=O)[C@H](Cc1ccccc1)NC(=O)[C@H](CO)NC(=O)[C@H](Cc1ccccc1)NC(=O)CNC(=O)CN)C(=O)N[C@@H](Cc1ccccc1)C(N)=O)N(C)C` (H-GGFSF[X1]F-NH2): in experiment [1], the pIC50 was 5.08. The pEC50 in experiment [2] is less than 4.00. For the same compound, in experiment [3], the Imax worked out at 87.5%. The inhibition (in general, how much of the control response was suppressed) in experiment [6] was 47%.
For the compound `C/N=C(\NC)NCCCC[C@H](NC(=O)[C@H](Cc1ccccc1)NC(=O)[C@H](CO)NC(=O)[C@H](Cc1ccccc1)NC(=O)CNC(=O)CN)C(=O)N[C@@H](Cc1ccccc1)C(N)=O` (H-GGFSF[X19]F-NH2), the pIC50 in experiment [1] is less than 4.00. Besides, the pEC50 in experiment [2] was less than 4.00.
Consider H-VGTALGSLAEELNGYNRKKGGFSFRF-NH2, for which the negative-log EC50 (pEC50) in experiment [2] was 7.34. In the experiment with Mus musculus [7], the outcome was Active.
As for `N=C(N)NCC[C@H](NC(=O)[C@H](Cc1ccccc1)NC(=O)[C@H](CO)NC(=O)[C@H](Cc1ccccc1)NC(=O)CNC(=O)CN)C(=O)N[C@@H](Cc1ccccc1)C(N)=O` (H-GGFSF[Agb]F-NH2), the pIC50 in experiment [1] is less than 4.00. In experiment [2], the pEC50 was less than 4.00.
For `CCNC(=N)NCC[C@H](NC(=O)[C@H](Cc1ccccc1)NC(=O)[C@H](CO)NC(=O)[C@H](Cc1ccccc1)NC(=O)CNC(=O)CN)C(=O)N[C@@H](Cc1ccccc1)C(N)=O` (H-GGFSF[X15]F-NH2), in experiment [1], the pIC50 was less than 4.00. In addition, the pEC50 in experiment [2] was less than 4.00.
Turning to `CN(C)C(=N)NCCCC[C@H](NC(=O)[C@H](Cc1ccccc1)NC(=O)[C@H](CO)NC(=O)[C@H](Cc1ccccc1)NC(=O)CNC(=O)CN)C(=O)N[C@@H](Cc1ccccc1)C(N)=O` (H-GGFSF[X3]F-NH2), the pIC50 in experiment [1] was less than 4.00. Moreover, the pEC50 in experiment [2] is less than 4.00.
Turning to `C/N=C(/NCC[C@H](NC(=O)[C@H](Cc1ccccc1)NC(=O)[C@H](CO)NC(=O)[C@H](Cc1ccccc1)NC(=O)CNC(=O)CN)C(=O)N[C@@H](Cc1ccccc1)C(N)=O)N(C)C` (H-GGFSF[X18]F-NH2), the pIC50 in experiment [1] is less than 4.00. The pEC50 in experiment [2] is less than 4.00.
